Data from paper PMC4467529 (Bioorganic & medicinal chemistry, 2015).

Experiments:
[1] = cited from earlier work
iNOS = iNOS (Mus musculus, UniProt P29477); test: iNOS inhibitory assay in LPS-induced mouse macrophages; assay type: cell-based; settings: LPS-induced RAW264.7 macrophages
NF-κB = assay type: cell-based, human; settings: Homo sapiens, SW1353, read-out: NF-κB IC50
Procedure, shortened: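 SW1353 cells were grown in DMEM/F12 with 10% FBS and electroporated with an NF-κB luciferase plasmid (50 μg/mL; 160 V, one 70-ms pulse). They were plated at 1.25 × 10⁵ cells/well for 24 h. […] Parthenolide was the reference; Sp-1 served as control factor.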

[2] = In vitro cytotoxicity, Neutral Red assay; assay type: cell-based; settings: pig, LLC-PK11 pig kidney epithelial cells
Procedure, shortened: (§1)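 Cells were kept in RPMI-1640 with 10% bovine calf serum and amikacin 60 mg/L at 37 °C, 5% CO₂. They were seeded at 25,000 cells/well and grown 24 h, then exposed 48 h to test compound diluted in serum-free medium, tested up to 25 μg/ml. Viability was read by Neutral Red, as % decrease versus vehicle. IC50 came from dose curves, in triplicate, with doxorubicin as reference.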

[3] = In vitro cytotoxicity, Neutral Red assay; assay type: cell-based; settings: African green monkey, Vero cells (kidney fibroblasts)
Procedure, shortened: as §1

[4] = In vitro cytotoxicity, Neutral Red assay; assay type: cell-based; settings: human, SK-OV-3 ovary carcinoma cells
Procedure, shortened: (§2)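 Cells grown in RPMI-1640 with 10% bovine calf serum and amikacin (60 mg/L), 37°C, 5% CO₂, 95% humidity. Seeded at 25,000 cells/well, grown 24 h. Test samples diluted in serum-free medium, exposure 48 h. Viable cells counted by Neutral Red uptake; % viability loss against vehicle control. IC50 from dose curves, triplicate, means reported.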

[5] = In vitro cytotoxicity, Neutral Red assay; assay type: cell-based; settings: human, BT-549 breast ductal carcinoma cells
Procedure, shortened: as §1

[6] = In vitro cytotoxicity, Neutral Red assay; assay type: cell-based; settings: human, KB oral epidermal carcinoma cells
Procedure, shortened: as §2

[7] = In vitro cytotoxicity, Neutral Red assay; assay type: cell-based; settings: human, SK-MEL malignant melanoma cells
Procedure, shortened: as §1

## O=C(c1ccccc1)c1ccc2[nH]c(=O)sc2c1 [Compound S-14080]
[1]
  anti-inflammatory and antinociceptive activities (in words): superior to acetylsalicylic acid and equivalent to glafenine

## O=c1oc2ccccc2n1CCCCN1CCN(CCCCn2c(=O)oc3ccccc32)CC1 [Compound 3e, 3,3′-(piperazine-1,4-diylbis(butane-4,1-diyl))bis(benzo[d]oxazol-2(3H)-one)]
iNOS
  iNOS inhibitory activity (in words): no activity
NF-κB
  IC50: > 25 µg/mL
[2]
  IC50 at 48 h: > 25 µg/mL
[3]
  IC50 at 48 h: > 25 µg/mL
[4]
  IC50 at 48 h: > 25 µg/mL
[5]
  IC50 at 48 h: > 25 µg/mL
[6]
  IC50 at 48 h: > 25 µg/mL
[7]
  IC50 at 48 h: > 25 µg/mL

## O=c1sc2ccccc2n1CCCCN1CCN(CCCCn2c(=O)sc3ccccc32)CC1 [Compound 3f, 3,3′-(piperazine-1,4-diylbis(butane-4,1-diyl))bis(benzo[d]thiazol-2(3H)-one)]
iNOS
  iNOS inhibitory activity (in words): no activity
[2]
  IC50 at 48 h: > 25 µg/mL
[3]
  IC50 at 48 h: > 25 µg/mL
[4]
  IC50 at 48 h: > 25 µg/mL
[5]
  IC50 at 48 h: > 25 µg/mL
[6]
  IC50 at 48 h: > 25 µg/mL
[7]
  IC50 at 48 h: > 25 µg/mL
